According to ChEMBL document CHEMBL1127491, “Sulfinosine congeners: synthesis and antitumor activity in mice of certain N9-alkylpurines and purine ribonucleosides” (J Med Chem, 1994):

The compounds below were run on L1210 (assay: Percentage of viable L1210 leukemia cells killed by single treatment with the compound). Details: mouse.
Format: ADME, cell-based

Compound | Cells killed [%]
CCCCCn1cnc2c(S)ncnc21 | 91
CS(=O)(=O)c1nc(N)nc2c1ncn2C1O[C@H](CO)[C@@H](O)[C@H]1O (stereo partly drawn) | 0
Nc1nc([S+]([O-])Cc2ccccc2)c2ncn(C3O[C@H](CO)[C@@H](O)[C@H]3O)c2n1 (stereo partly drawn) | 97
Nc1nc(S(=O)(=O)Cc2ccccc2)c2ncn(C3O[C@H](CO)[C@@H](O)[C@H]3O)c2n1 (stereo partly drawn) | 76
CCCCCn1cnc2c([S+](N)[O-])ncnc21 (stereo not drawn) | 90
CCCCCn1cnc2c([S+](N)[O-])nc(N)nc21 (stereo not drawn) | 72
CCCCCn1cnc2c(S)nc(N)nc21 | 92
CCCCCCn1cnc2c(SN)nc(N)nc21 | 87
NSc1nc(N)nc2c1ncn2C1O[C@H](CO)[C@@H](O)[C@H]1O (stereo partly drawn) | 99.8
Nc1nc([S+](N)[O-])c2ncn(C3O[C@H](CO)[C@@H](O)[C@H]3O)c2n1 (stereo partly drawn) | 99.8
CCCCCCn1cnc2c(S)nc(N)nc21 | 72
CSc1nc(N)nc2c1ncn2[C@@H]1O[C@H](CO)[C@@H](O)[C@H]1O | 0
CCCCCCn1cnc2c(SN)ncnc21 | 75
CCCCCCn1cnc2c(S)ncnc21 | 87
C[S+]([O-])c1nc(N)nc2c1ncn2C1O[C@H](CO)[C@@H](O)[C@H]1O (stereo partly drawn) | 71
CCCCCn1cnc2c(SN)nc(N)nc21 | 70
Nc1nc([S+](N)[O-])c2ncn(CCCCCCO)c2n1 (stereo not drawn) | 96
CCCCCCn1cnc2c([S+](N)[O-])nc(N)nc21 (stereo not drawn) | 93

What follows are compounds tested on Mus musculus (assay: Maximum soluble dosage which induces toxicity in mice when administered intraperitoneally was determined). Details: in vivo, ip.
Format: organism-based
How it was run: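 Drug was solubilized just before use and given as a single ip bolus at 0.01 mL/g, 24 h after ip inoculation of 1 x 10^6 L1210 cells in BD2F1 mice. This gave a dose 10 times the solubility (mg/mL) in mg/kg. Deaths were assigned to compound toxicity or leukemia by temporal pattern of death and necropsy findings.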

Compound | Dosage [mg/kg]
CCCCCn1cnc2c(S)ncnc21 | 41
CS(=O)(=O)c1nc(N)nc2c1ncn2C1O[C@H](CO)[C@@H](O)[C@H]1O (stereo partly drawn) | 104
Nc1nc([S+]([O-])Cc2ccccc2)c2ncn(C3O[C@H](CO)[C@@H](O)[C@H]3O)c2n1 (stereo partly drawn) | 37
Nc1nc(S(=O)(=O)Cc2ccccc2)c2ncn(C3O[C@H](CO)[C@@H](O)[C@H]3O)c2n1 (stereo partly drawn) | 104
CCCCCn1cnc2c([S+](N)[O-])ncnc21 (stereo not drawn) | 480
CCCCCn1cnc2c([S+](N)[O-])nc(N)nc21 (stereo not drawn) | 106
CCCCCn1cnc2c(S)nc(N)nc21 | 40
CCCCCCn1cnc2c(SN)nc(N)nc21 | 105
C[S+]([O-])c1nc(N)nc2c1ncn2[C@H]1C[C@H](O)[C@@H](CO)O1 (stereo partly drawn) | 800
NSc1nc(N)nc2c1ncn2C1O[C@H](CO)[C@@H](O)[C@H]1O (stereo partly drawn) | 22
CCCCCCn1cnc2c([S+](N)[O-])ncnc21 (stereo not drawn) | 800
Nc1nc([S+](N)[O-])c2ncn(C3O[C@H](CO)[C@@H](O)[C@H]3O)c2n1 (stereo partly drawn) | 173
CCCCCCn1cnc2c(S)nc(N)nc21 | 110
CSc1nc(N)nc2c1ncn2[C@H]1C[C@H](O)[C@@H](CO)O1 | 800
CSc1nc(N)nc2c1ncn2[C@@H]1O[C@H](CO)[C@@H](O)[C@H]1O | 37
CCCCCCn1cnc2c(SN)ncnc21 | 410
CS(=O)(=O)c1nc(N)nc2c1ncn2[C@H]1C[C@H](O)[C@@H](CO)O1 | 800
CCCCCCn1cnc2c(S)ncnc21 | 44
C[S+]([O-])c1nc(N)nc2c1ncn2C1O[C@H](CO)[C@@H](O)[C@H]1O (stereo partly drawn) | 480
CCCCCn1cnc2c(SN)nc(N)nc21 | 47
Nc1nc([S+](N)[O-])c2ncn(CCCCCCO)c2n1 (stereo not drawn) | 39
CCCCCCn1cnc2c([S+](N)[O-])nc(N)nc21 (stereo not drawn) | 460

Species on record: Mus musculus
Experiment: Antileukemic activity in BD2F1 mice inoculated with 1 x 10E6 L1210 cells.
Format: functional
Details: not given
How it was run: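 BD2F1 mice were inoculated ip on day 0 with 1 x 10^6 L1210 cells and given one ip bolus 24 h later (0.01 mL/g; water or Me2SO vehicle; dose 10x solubility in mg/mL, lowered if lethally toxic). Controls got saline. Six mice per group. %T/C = mean treated life span / mean control life span x 100, pooled over four studies with 10 controls each.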

Compound | T/C [%]
CCCCCn1cnc2c(S)ncnc21 | 141
CS(=O)(=O)c1nc(N)nc2c1ncn2C1O[C@H](CO)[C@@H](O)[C@H]1O (stereo partly drawn) | 96
Nc1nc([S+]([O-])Cc2ccccc2)c2ncn(C3O[C@H](CO)[C@@H](O)[C@H]3O)c2n1 (stereo partly drawn) | 137
Nc1nc(S(=O)(=O)Cc2ccccc2)c2ncn(C3O[C@H](CO)[C@@H](O)[C@H]3O)c2n1 (stereo partly drawn) | 115
CCCCCn1cnc2c([S+](N)[O-])ncnc21 (stereo not drawn) | 134
CCCCCn1cnc2c([S+](N)[O-])nc(N)nc21 (stereo not drawn) | 117
CCCCCn1cnc2c(S)nc(N)nc21 | 149
CCCCCCn1cnc2c(SN)nc(N)nc21 | 119
NSc1nc(N)nc2c1ncn2C1O[C@H](CO)[C@@H](O)[C@H]1O (stereo partly drawn) | 170
Nc1nc([S+](N)[O-])c2ncn(C3O[C@H](CO)[C@@H](O)[C@H]3O)c2n1 (stereo partly drawn) | 167
CCCCCCn1cnc2c(S)nc(N)nc21 | 118
CSc1nc(N)nc2c1ncn2[C@@H]1O[C@H](CO)[C@@H](O)[C@H]1O | 98
CCCCCCn1cnc2c(SN)ncnc21 | 116
CCCCCCn1cnc2c(S)ncnc21 | 147
C[S+]([O-])c1nc(N)nc2c1ncn2C1O[C@H](CO)[C@@H](O)[C@H]1O (stereo partly drawn) | 114
CCCCCn1cnc2c(SN)nc(N)nc21 | 118
Nc1nc([S+](N)[O-])c2ncn(CCCCCCO)c2n1 (stereo not drawn) | 139
CCCCCCn1cnc2c([S+](N)[O-])nc(N)nc21 (stereo not drawn) | 121
